Assay results taken from ChEMBL document CHEMBL2040835, “Disubstituted Bis-THF Moieties as New P2 Ligands in Nonpeptidal HIV-1 Protease Inhibitors” (ACS Med Chem Lett, 2011).

Tests used:
[1] = Cytotoxicity against human MT4 cells; assay type: cell-based
[2] = test system: Human immunodeficiency virus 1; test: Antiviral activity against Human immunodeficiency virus 1 3B expressing wild-type protease infected in human MT4 cells in presence of 50% human serum; assay type: functional, organism-based
Method in brief: (§1)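 Cell-based antiviral assay in MT4 cells infected with wild-type HIV-1 IIIB, read as EC50. Run in quadruplicate. It was also repeated in the presence of 50% human serum as an indicator of plasma protein binding.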

[3] = test system: Human immunodeficiency virus 1; test: Antiviral activity against Human immunodeficiency virus 1 isolate M3 expressing protease L10I, K20R, M36I, G48V, I62V, A71V, V82A, I93L mutant infected in human MT4 cells; assay type: functional, organism-based; conditions: Human immunodeficiency virus 1, isolate M3, MT4
[4] = test system: Human immunodeficiency virus 1; test: Antiviral activity against Human immunodeficiency virus 1 isolate M1 expressing protease L10I, M46I, I64V, I84V, L90M, I93L mutant infected in human MT4 cells; assay type: functional, organism-based; conditions: Human immunodeficiency virus 1, isolate M1, MT4
Method in brief: (§2)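 Cell-based antiviral assay in MT4 cells infected with a multi-PI-resistant HIV-1 mutant carrying clinically observed primary protease mutations. EC50 determined, with all assays run in quadruplicate.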

[5] = test system: Human immunodeficiency virus 1; test: Antiviral activity against Human immunodeficiency virus 1 isolate M2 expressing protease L10I, I13V, M46I, I50V, L63P, L76V mutant infected in human MT4 cells; assay type: functional, organism-based; conditions: Human immunodeficiency virus 1, isolate M2, MT4; method in brief: as §2
[6] = test system: Human immunodeficiency virus 1; test: Antiviral activity against Human immunodeficiency virus 1 3B expressing wild-type protease infected in human MT4 cells; assay type: functional, organism-based; method in brief: as §1
[7] = test system: Human immunodeficiency virus 1; test: Selectivity index, ratio of EC50 for Human immunodeficiency virus 1 isolate M2 expressing protease L10I, I13V, M46I, I50V, L63P, L76V mutant to EC50 for Human immunodeficiency virus 1 3B expressing wild-type protease; assay type: functional
Method in brief: (§3)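 Fold change is the EC50 against the multi-PI-resistant mutant divided by the EC50 against wild-type HIV-1 IIIB. Both EC50s come from cell-based assays in MT4 cells run in quadruplicate.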

[8] = test system: Human immunodeficiency virus 1; test: Selectivity index, ratio of EC50 for Human immunodeficiency virus 1 isolate M1 expressing protease L10I, M46I, I64V, I84V, L90M, I93L mutant to EC50 for Human immunodeficiency virus 1 3B expressing wild-type protease; assay type: functional; method in brief: as §3
[9] = Selectivity index, ratio of CC50 for human MT4 cells to EC50 for Human immunodeficiency virus 1 3B; assay type: toxicity, cell-based
Method in brief: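 Selectivity index is calculated as CC50 divided by EC50 against HIV-1 IIIB in the cell-based assay.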

[10] = test system: Human immunodeficiency virus 1; test: Selectivity index, ratio of EC50 for Human immunodeficiency virus 1 isolate M3 expressing protease L10I, K20R, M36I, G48V, I62V, A71V, V82A, I93L mutant to EC50 for Human immunodeficiency virus 1 3B expressing wild-type protease; assay type: functional; method in brief: as §3
[11] = target: Protease (Human immunodeficiency virus 1, UniProt Q9YQ12); test: Inhibition of Human immunodeficiency virus 1 3B protease
[12] = Ratio of EC50 for Human immunodeficiency virus 1 3B expressing wild-type protease to IC50 for Human immunodeficiency virus 1 3B protease

Protease, sequence (Q9YQ12 whole entry): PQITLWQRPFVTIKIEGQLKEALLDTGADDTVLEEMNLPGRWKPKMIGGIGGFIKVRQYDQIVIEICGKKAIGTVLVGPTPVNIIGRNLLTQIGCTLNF

With `CC(C)CN(C[C@@H](O)[C@H](Cc1ccccc1)NC(=O)O[C@H]1CO[C@H]2OCC[C@H]21)S(=O)(=O)c1ccc(N)cc1` the CC50 [1] was over 9800 nM, the EC50 [2] was 17.2 nM and the EC50 [3] was 2.3 nM. The EC50 [4] was 11.3 nM, the EC50 [5] was 51 nM and the EC50 [6] was 6.6 nM.

With `CNc1nc2ccc(S(=O)(=O)N(CC(C)C)C[C@@H](O)[C@H](Cc3ccccc3)NC(=O)O[C@H]3CO[C@H]4OCC[C@H]43)cc2o1` the “Ratio EC50” value [7] was 1.4, the CC50 [1] was over 9800 nM and the EC50 [2] was 8.3 nM. For the same molecule, the “Ratio EC50” value [8] was 1.2, the selectivity ratio [9] was over 2000 and the “Ratio EC50” value [10] was 0.4. For the same molecule, the EC50 [3] was 0.9 nM, the EC50 [4] was 2.7 nM and the EC50 [5] was 3.2 nM. The EC50 [6] was 2.3 nM.

For `CC(C)CN(C[C@@H](O)[C@H](Cc1ccccc1)NC(=O)O[C@H]1CO[C@H]2OC[C@H](O)[C@H]21)S(=O)(=O)c1ccc(N)cc1`, the “Ratio EC50” value [7] was 0.3, the EC50 [2] was 814 nM and the “Ratio EC50” value [8] was 0.1. For the same molecule, the IC50 [11] was 2.9 nM, the “Ratio EC50” value [10] was under 0.1 and the Ratio [12] was 250. The EC50 [3] was 40.4 nM, the EC50 [4] was 112 nM and the EC50 [5] was 204 nM. The EC50 [6] was 773 nM.

For `CC(C)CN(C[C@@H](O)[C@H](Cc1ccccc1)NC(=O)O[C@H]1CO[C@H]2OC[C@H](OCc3ccccc3)[C@H]21)S(=O)(=O)c1ccc(N)cc1`, the “Ratio EC50” value [7] was 12, the CC50 [1] was over 9800 nM and the EC50 [2] was 12.1 nM. The “Ratio EC50” value [8] was 3.1, the selectivity ratio [9] was over 2000 and the IC50 [11] was 3.5 nM. For the same molecule, the “Ratio EC50” value [10] was 1.1, the EC50 [3] was 1.7 nM and the EC50 [4] was 4.7 nM. For the same molecule, the EC50 [5] was 18 nM and the EC50 [6] was 1.5 nM.

In the case of `CC(C)CN(C[C@@H](O)[C@H](Cc1ccccc1)NC(=O)O[C@H]1CO[C@H]2OC[C@H](Oc3ccccc3)[C@H]21)S(=O)(=O)c1ccc(N)cc1`, the “Ratio EC50” value [7] is reported as 28, the CC50 [1] is reported as over 9800 nM and the EC50 [2] is reported as 47.2 nM. For the same molecule, the “Ratio EC50” value [8] was 3.7, the selectivity ratio [9] was over 2000 and the “Ratio EC50” value [10] was 0.7. The EC50 [3] was 6.5 nM, the EC50 [4] was 32.5 nM and the EC50 [5] was 249 nM. It also gave an EC50 [6] of 8.9 nM.

For `COCCO[C@H]1CO[C@@H]2OC[C@H](OC(=O)N[C@@H](Cc3ccccc3)[C@H](O)CN(CC(C)C)S(=O)(=O)c3ccc(N)cc3)[C@@H]21`, the “Ratio EC50” value [7] was 4.6, the CC50 [1] was over 9800 nM and the EC50 [2] was 37 nM. For the same molecule, the “Ratio EC50” value [8] was 0.8, the selectivity ratio [9] was over 2000 and the IC50 [11] was 2.5 nM. For the same molecule, the “Ratio EC50” value [10] was 0.4, the EC50 [3] was 6.8 nM and the EC50 [4] was 11.9 nM. For the same molecule, the EC50 [5] was 71.4 nM and the EC50 [6] was 15.5 nM.

In the case of `CNc1nc2ccc(S(=O)(=O)N(CC(C)C)C[C@@H](O)[C@H](Cc3ccccc3)NC(=O)O[C@H]3CO[C@H]4OC[C@H](O)[C@H]43)cc2o1`, the “Ratio EC50” value [7] is reported as 0.8, the EC50 [2] is reported as 446 nM and the “Ratio EC50” value [8] is reported as 0.9. The “Ratio EC50” value [10] was 0.8, the EC50 [3] was 104 nM and the EC50 [4] was 125 nM. The EC50 [5] was 108 nM and the EC50 [6] was 138 nM.

For `CNc1nc2ccc(S(=O)(=O)N(CC(C)C)C[C@@H](O)[C@H](Cc3ccccc3)NC(=O)O[C@H]3CO[C@H]4OC[C@H](OCc5ccccc5)[C@H]43)cc2o1`, the “Ratio EC50” value [7] was 4.5, the CC50 [1] was over 9800 nM and the EC50 [2] was 3.7 nM. For the same molecule, the “Ratio EC50” value [8] was 2.2, the selectivity ratio [9] was over 2000 and the “Ratio EC50” value [10] was 1.3. It also gave an EC50 [3] of 1 nM, an EC50 [4] of 1.7 nM and an EC50 [5] of 3.4 nM. It also gave an EC50 [6] of 0.8 nM.

For `CNc1nc2ccc(S(=O)(=O)N(CC(C)C)C[C@@H](O)[C@H](Cc3ccccc3)NC(=O)O[C@H]3CO[C@H]4OC[C@H](OCc5ccccc5F)[C@H]43)cc2o1`, the “Ratio EC50” value [7] was 3.1, the CC50 [1] was over 9800 nM and the EC50 [2] was 4 nM. For the same molecule, the “Ratio EC50” value [8] was 2, the selectivity ratio [9] was over 2000 and the “Ratio EC50” value [10] was 1.3. It also gave an EC50 [3] of 0.9 nM, an EC50 [4] of 1.3 nM and an EC50 [5] of 2.1 nM. The EC50 [6] was 0.7 nM.

For `CNc1nc2ccc(S(=O)(=O)N(CC(C)C)C[C@@H](O)[C@H](Cc3ccccc3)NC(=O)O[C@H]3CO[C@H]4OC[C@H](OCc5cccc(F)c5)[C@H]43)cc2o1`, the “Ratio EC50” value [7] was 2.7, the CC50 [1] was over 9800 nM and the EC50 [2] was 3.7 nM. The “Ratio EC50” value [8] was 1.2, the selectivity ratio [9] was over 2000 and the “Ratio EC50” value [10] was 1.3. It also gave an EC50 [3] of 0.8 nM, an EC50 [4] of 0.8 nM and an EC50 [5] of 1.7 nM. For the same molecule, the EC50 [6] was 0.6 nM.

With `CNc1nc2ccc(S(=O)(=O)N(CC(C)C)C[C@@H](O)[C@H](Cc3ccccc3)NC(=O)O[C@H]3CO[C@H]4OC[C@H](OCc5ccc(F)cc5)[C@H]43)cc2o1` the “Ratio EC50” value [7] was 3.8, the CC50 [1] was over 9800 nM and the EC50 [2] was 4 nM. For the same molecule, the “Ratio EC50” value [8] was 1.8, the selectivity ratio [9] was over 2000 and the “Ratio EC50” value [10] was 1.6. For the same molecule, the EC50 [3] was 1 nM, the EC50 [4] was 1.1 nM and the EC50 [5] was 2.3 nM. For the same molecule, the EC50 [6] was 0.6 nM.

For `CNc1nc2ccc(S(=O)(=O)N(CC(C)C)C[C@@H](O)[C@H](Cc3ccccc3)NC(=O)O[C@H]3CO[C@H]4OC[C@H](OCc5ccc(F)cc5F)[C@H]43)cc2o1`, the “Ratio EC50” value [7] was 4.1, the CC50 [1] was over 9800 nM and the EC50 [2] was 5.4 nM. The “Ratio EC50” value [8] was 2, the selectivity ratio [9] was over 2000 and the “Ratio EC50” value [10] was 1.3. The EC50 [3] was 0.7 nM, the EC50 [4] was 1.1 nM and the EC50 [5] was 2.3 nM. It also gave an EC50 [6] of 0.6 nM.

In the case of `CNc1nc2ccc(S(=O)(=O)N(CC(C)C)C[C@@H](O)[C@H](Cc3ccccc3)NC(=O)O[C@H]3CO[C@H]4OC[C@H](OCCOC)[C@H]43)cc2o1`, the “Ratio EC50” value [7] is reported as 1.3, the CC50 [1] is reported as over 9800 nM and the EC50 [2] is reported as 24 nM. For the same molecule, the “Ratio EC50” value [8] was 0.8, the selectivity ratio [9] was over 2000 and the IC50 [11] was 1.5 nM. For the same molecule, the “Ratio EC50” value [10] was 0.5, the EC50 [3] was 4.3 nM and the EC50 [4] was 6.9 nM. For the same molecule, the EC50 [5] was 10.8 nM and the EC50 [6] was 8.6 nM.

For `CNc1nc2ccc(S(=O)(=O)N(CC(C)C)C[C@@H](O)[C@H](Cc3ccccc3)NC(=O)O[C@H]3CO[C@H]4OC[C@H](OCOC)[C@H]43)cc2o1`, the “Ratio EC50” value [7] was 2.4, the CC50 [1] was over 9800 nM and the EC50 [2] was 7 nM. The “Ratio EC50” value [8] was 1.2, the selectivity ratio [9] was over 2000 and the “Ratio EC50” value [10] was 0.7. It also gave an EC50 [3] of 1.9 nM, an EC50 [4] of 5 nM and an EC50 [5] of 11.2 nM. The EC50 [6] was 3.4 nM.

For `CNc1nc2ccc(S(=O)(=O)N(CC(C)C)C[C@@H](O)[C@H](Cc3ccccc3)NC(=O)O[C@H]3CO[C@H]4OC[C@H](OCSC)[C@H]43)cc2o1`, the “Ratio EC50” value [7] was 7.1, the CC50 [1] was over 9800 nM and the EC50 [2] was 6.7 nM. The “Ratio EC50” value [8] was 3, the selectivity ratio [9] was over 2000 and the “Ratio EC50” value [10] was 1.7. It also gave an EC50 [3] of 2.2 nM, an EC50 [4] of 3.9 nM and an EC50 [5] of 9.3 nM. It also gave an EC50 [6] of 1.3 nM.

In the case of `COC(=O)N[C@H](C(=O)N[C@@H](Cc1ccccc1)[C@@H](O)CN(Cc1ccc(-c2ccccn2)cc1)NC(=O)[C@@H](NC(=O)OC)C(C)(C)C)C(C)(C)C` [ATAZANAVIR], the “Ratio EC50” value [7] is reported as 0.5, the CC50 [1] is reported as over 9800 nM and the EC50 [2] is reported as 13.3 nM. For the same molecule, the “Ratio EC50” value [8] was 8.4, the selectivity ratio [9] was over 2000 and the “Ratio EC50” value [10] was 8.8. It also gave an EC50 [3] of 60.5 nM, an EC50 [4] of 58 nM and an EC50 [5] of 3.2 nM. The EC50 [6] was 6.9 nM.

In the case of `Cc1cccc(C)c1OCC(=O)N[C@@H](Cc1ccccc1)[C@@H](O)C[C@H](Cc1ccccc1)NC(=O)[C@H](C(C)C)N1CCCNC1=O` [LOPINAVIR], the CC50 [1] is reported as over 9800 nM, the EC50 [2] is reported as 63.2 nM and the EC50 [4] is reported as 115 nM. It also gave an EC50 [5] of 307 nM and an EC50 [6] of 13.9 nM.
